Source: ChEMBL document CHEMBL4177752, “Discovery of Novel Schizocommunin Derivatives as Telomeric G-Quadruplex Ligands That Trigger Telomere Dysfunction and the Deoxyribonucleic Acid (DNA) Damage Response” (J Med Chem, 2018)
Calls of active or inactive are those of the source. The calls are words filed in the database; no cut-off is given here.

Assays:
[1] = tested on: Quadruplex DNA; assay: Stabilization of telomeric G-quadruplex DNA in human SiHa cells assessed as levels of metaphase chromosome having at least one telomere end loss at 1 uM after 48 hrs by Tamra-OO-[TTAGGG]3 PNA probe and DAPI staining-based FISH assay relative to control; format: cell-based
How it was run: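 Metaphase spreads from SiHa cells treated 48 h with 1 µM compound or 0.1% DMSO were hybridized with a telomeric PNA probe and counterstained with DAPI. The share of chromosomes with at least one telomere-free end was scored; mean ± SEM, two-tailed unpaired t test.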

[2] = tested on: Quadruplex DNA; assay: Stabilization of telomeric G-quadruplex DNA in human SiHa cells assessed as delocalization of POT1 from TRF2 foci at 2 uM after 24 hrs by DAPI staining-based double immunofluorescence method; format: cell-based
How it was run: (§1)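 Cells were treated 24 h with 2 µM compound or 0.1% DMSO, then fixed (4% paraformaldehyde), permeabilized (0.5% Triton X-100) and blocked (5% goat serum). Staining used BG4 (80 ng/µL, 37 °C 3 h) with anti-FLAG, and/or γ-H2AX, TRF2 or POT1 antibodies at 4 °C overnight. Alexa 488/555 secondaries and DAPI followed. Foci or co-localized foci per nucleus were counted by confocal microscopy; mean ± SEM, two-tailed unpaired t test.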

[3] = tested on: Quadruplex DNA; assay: Stabilization of telomeric G-quadruplex DNA in human U2OS cells assessed as induction of DNA damage response by measuring co-localization of gamma-H2AX and TRF2 foci per nucleus at 2 uM after 24 hrs by DAPI staining-based double immunofluorescence method; format: cell-based; how it was run: as §1
[4] = tested on: Mus musculus; assay: Toxicity in BALB/C-nu/nu mouse xenografted with human SiHa cells assessed as decrease in body weight at 10 to 20 mg/kg, ip administered daily for 3 weeks measured everyday during compound dosing; format: organism-based; settings: in vivo, 504 h
How it was run: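 SiHa cells (1×10^7 per 100 µL, serum-free DMEM) were injected subcutaneously. Grown tumors were divided into pieces and implanted into BALB/C-nu/nu mice. Caliper volume (1/2 × L × W²) and body weight were recorded daily; tumors were weighed at the end.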

[5] = Stabilization of F10T hairpin duplex DNA (unknown origin) assessed as change in melting temperature at 1 uM by FRET assay
How it was run: (§2)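 FRET melting: 0.2 µM F21T or F10T (FAM/TAMRA-labelled), with or without 1.0 µM ligand, in 10 mM Tris-HCl pH 7.4 with 60 mM KCl. Excitation 470 nm, emission 530 nm, read every 1 °C from 37–99 °C at 1 °C/min with a 30 s hold. ΔTm = Tm(DNA+ligand) − Tm(DNA).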

[6] = tested on: SiHa; assay: Induction of telomeric G-quadruplex DNA formation in human SiHa cells assessed as increase in colocalization of BG4/TRF2 foci per nucleus at 2 uM after 24 hrs by DAPI staining-based immunofluorescence method; format: cell-based; how it was run: as §1
[7] = tested on: Quadruplex DNA; assay: Stabilization of telomeric G-quadruplex DNA in human SiHa cells assessed as induction of telomere uncapping by measuring formation of micronuclei at 1 uM after 48 hrs by DAPI staining-based laser scanning microscopic method; format: cell-based
[8] = tested on: SiHa; assay: Effect on POT1 expression in human SiHa cells at 1 uM after 48 hrs by Western blot method; format: functional, cell-based
[9] = tested on: Quadruplex DNA; assay: Stabilization of telomeric G-quadruplex DNA in human U2OS cells assessed as increase in BG4 foci per nucleus at 2 uM after 24 hrs by DAPI staining-based immunofluorescence method; format: cell-based; how it was run: as §1
[10] = tested on: Quadruplex DNA; assay: Stabilization of F21T telomeric G-quadruplex DNA (unknown origin) assessed as change in melting temperature at 1 uM by FRET assay; format: nucleic-acid assay; how it was run: as §2
[11] = tested on: Quadruplex DNA; assay: Stabilization of telomeric G-quadruplex DNA in human SiHa cells assessed as induction of telomere uncapping by measuring formation of anaphase bridge at 1 uM after 48 hrs by DAPI staining-based laser scanning microscopic method; format: cell-based
How it was run: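 SiHa cells were treated with 1 µM compound for 48 h, fixed in 2% formaldehyde/0.2% glutaraldehyde for 15 min, and stained with 2 µg/mL DAPI at 37 °C for 3 h. Confocal imaging followed. Anaphase-bridge frequency is the fraction of cells with bridges; at least 50 anaphase cells per experiment.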

[12] = tested on: Quadruplex DNA; assay: Stabilization of telomeric G-quadruplex DNA in human SiHa cells assessed as increase in BG4 foci per nucleus at 2 uM after 24 hrs by DAPI staining-based immunofluorescence method relative to control; format: cell-based; how it was run: as §1
[13] = tested on: SiHa; assay: Induction of apoptosis in human SiHa cells at 2 uM after 96 hrs by annexin V-FITC/propidium iodide staining-based flow cytometric method relative to control; format: functional
How it was run: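 SiHa cells were treated with compound or DMSO for 96 h, washed, resuspended in binding buffer, and stained with Annexin V-FITC and PI for 15 min in the dark. Apoptotic percentage was measured by flow cytometry; mean ± SEM.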

[14] = tested on: U2OS; assay: Induction of telomeric G-quadruplex DNA formation in human U2OS cells assessed as increase in co-localization of BG4/TRF2 foci per nucleus at 2 uM after 24 hrs by DAPI staining-based double immunofluorescence method; format: cell-based; how it was run: as §1
[15] = Binding affinity to hairpin duplex DNA (unknown origin) at 40 uM by SPR method
How it was run: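 SPR: biotinylated HTG21 or hairpin DNA (200 nM) was folded in 50 mM Tris-HCl pH 7.4 with 100 mM KCl and captured to about 1,000 RU on an NLC chip against a blank reference cell. Ligand at 0.625–40 µM was injected at 25 µL/min (400 s association, 300 s dissociation) at 25 °C. The chip was regenerated with 1 M KCl and blank sensorgrams were subtracted.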

SMILES: CN(C)CCCNc1cc2nc(/C=C3\C(=O)Nc4cc(N5CCN(C)CC5)ccc43)[nH]c(=O)c2cc1F
- Activity [1]: 31%
- Activity [2]: Active
- Activity [3]: Active
- Activity [4]: Non-Toxic
- ΔTm [5]: 0.1 °C
- Activity [6]: Active
- Activity [7]: Active
- Activity [8]: inactive
- Activity [9]: Active
- ΔTm [10]: 23.5 °C
- Activity [11]: Active
- fold change (FC) [12]: 2
- Activity [13]: 60%
- Activity [14]: Active
- Activity [15]: inactive
